PfGluPho inh: PfG6PD enzyme inhibitors, primary screen, biochemical, fluorescence intensity, uHTS; glucose-6-phosphate dehydrogenase-6-phosphogluconolactonase (Plasmodium falciparum 3D7); PfGluPho enzyme, NADPH resazurin-diaphorase fluorescence; inhibition, % at 20 µM; 350,000 compounds, 0.78% hits; AID 504690, 2011;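 active = inhibition reaching at least a set limit at 20 µM in the primary screen, cut at about 59% in these data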
Neddylation inh: inhibitors of cullin neddylation, primary screen, biochemical, TR-FRET, uHTS, NAE and Ubc12; inhibition, % at 25 µM; 360,000 compounds, 0.58% hits; in the data active = inhibition above about 36%
HKDC1 inh: HKDC1 hexokinase inhibitors, primary screen, biochemical, fluorescence, uHTS | 340,000 compounds, 0.16% hits | inhibition, % at 20 µM | Q2TB90 | recombinant HKDC1, G6PDH/diaphorase resazurin coupled fluorescence;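 active = inhibition above about 35% when tested at 20 µM, limit read from the data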
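Assay system – recombinant HKDC1 (HK5) hexokinase enzyme, produced in-house · Input – HKDC1 at 5 µg/mL · Reagent – glucose plus 1 mM ATP as hexokinase substrates · Timing – 90 min reaction incubation at room temperature, dark · Measured by – G6PDH/diaphorase-coupled fluorescence, 1 mM NADP, 100 µM resazurin, 525/613 nm · Benchmarks – DMSO-enzyme wells negative, buffer-substituted wells positive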
PfM18AAP inh: PfM18AAP inhibitors, malaria aminopeptidase, primary screen, biochemical, QFRET, recombinant enzyme. 290,000 compounds, 1.2% hits. H-Glu-NHMec fluorogenic cleavage. inhibition, % at 7.35 µM;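 active = inhibition above the campaign mean inhibition over all tested compounds plus 3 SD, cut at about 28% in these data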
HKDC1 act conf: HKDC1 hexokinase activators, confirmation, biochemical, single concentration; shares compounds with HKDC1 inh; recombinant HKDC1, G6PDH/diaphorase resazurin fluorescence; hits give low values; inhibition, % at 20 µM; 740 compounds, 14% hits;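 active = inhibition at or below a set negative limit, negative inhibition meaning the enzyme was activated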
Hits are given with their value. Only some compounds are listed: those with a hit (about 2.2% of all), similar ones and a draw of the others.

How did CC1CC(C)CN(CC(=O)NNC(=O)COc2ccc(Cl)cc2)C1 (stereo not given) do in these assays?
PfGluPho inh: inactive; Neddylation inh: inactive; HKDC1 inh: inactive

How did CC(C)(C)n1[nH]c2c3c(ccc2c1=O)C(=O)c1ccccc1C3=O do in these assays?
PfGluPho inh: inactive; Neddylation inh: inactive; HKDC1 inh: 42; PfM18AAP inh: inactive; HKDC1 act conf: inactive

How did NC(=S)NN=Cc1nccc2c(C(F)(F)C(F)(F)C(F)(F)F)cccc12 do in these assays?
PfGluPho inh: inactive; Neddylation inh: inactive

What do the screens show for `COC1=CC(=O)C=C(OC)C1=O`?
PfGluPho inh: 125; Neddylation inh: inactive; HKDC1 inh: 66; HKDC1 act conf: inactive

What do the screens show for `CC(=O)Nc1cccc(NC(=O)Cc2ccc3ccccc3c2)c1`?
PfGluPho inh: inactive; Neddylation inh: inactive; HKDC1 inh: inactive; PfM18AAP inh: inactive

What do the screens show for `COc1ccc(NS(=O)(=O)c2cn(C)cn2)cc1`?
PfGluPho inh: inactive; Neddylation inh: inactive; HKDC1 inh: inactive; PfM18AAP inh: inactive

How did Cc1cc2cc(CCNC(=O)c3ccc(S(=O)(=O)N4CCCC4)cc3)c(=O)[nH]c2cc1C do in these assays?
PfGluPho inh: inactive; Neddylation inh: inactive; HKDC1 inh: 41.4; PfM18AAP inh: inactive; HKDC1 act conf: inactive

What do the screens show for `S=C(NCc1ccccn1)NN=Cc1ccccn1`?
PfGluPho inh: inactive; Neddylation inh: inactive; HKDC1 inh: inactive; HKDC1 act conf: -45.4

What do the screens show for `CN1CCC(=NNC(=O)c2cn(-c3ccccc3)nc2-c2ccccc2)CC1`?
PfGluPho inh: inactive; Neddylation inh: inactive; HKDC1 inh: inactive; PfM18AAP inh: inactive

Results for O=C(COC(=O)COc1ccc(Cl)cc1)NC1CCCCCC1 ?
PfGluPho inh: inactive; Neddylation inh: inactive; HKDC1 inh: inactive

How did COc1cc(OC)cc(C(=O)NC(=S)NNC(=O)c2cnccn2)c1 do in these assays?
PfGluPho inh: inactive; Neddylation inh: inactive; HKDC1 inh: inactive; PfM18AAP inh: inactive; HKDC1 act conf: -40.0

What do the screens show for `COc1ccc(NC(=O)c2ccccc2NS(=O)(=O)c2ccc(CNC(C)=O)cc2)c(OC)c1`?
PfGluPho inh: inactive; Neddylation inh: inactive; HKDC1 inh: inactive; PfM18AAP inh: inactive

What do the screens show for `O=C1C(Cl)=C(N2CCCCC2)C(=O)C(Cl)=C1c1cnc(N2CCCCC2)s1`?
PfGluPho inh: 88; Neddylation inh: inactive; HKDC1 inh: 70; PfM18AAP inh: inactive; HKDC1 act conf: inactive

What do the screens show for `O=C(CCNS(=O)(=O)c1ccccc1)Nc1ccccc1`?
PfGluPho inh: inactive; Neddylation inh: inactive; HKDC1 inh: inactive; PfM18AAP inh: inactive

Results for Cn1nccc1C(=O)N1CCN(c2cccc(Cl)c2)CC1 ?
PfGluPho inh: inactive; Neddylation inh: inactive; HKDC1 inh: 38.7; PfM18AAP inh: inactive; HKDC1 act conf: inactive

Results for COC(=O)CCC(=O)OC1(C)C(=O)C2=CN(Cc3ccc4c(c3)OCO4)C(c3ccc(OC)cc3)=CC2=C(Br)C1=O (stereo not given) ?
PfGluPho inh: 66.9; Neddylation inh: inactive; HKDC1 inh: 39.9; HKDC1 act conf: inactive

Results for CC12C=CC(=O)C=C1CCC1C2C(O)CC2(C)C1CCC2(O)C(=O)CO (stereo not given) ?
PfGluPho inh: inactive; Neddylation inh: inactive; HKDC1 inh: inactive

How did CCOC(=O)c1c(C)[nH]c(C)c1C(=O)COC(=O)c1nn(CC)c(=O)c2ccccc12 do in these assays?
PfGluPho inh: inactive; Neddylation inh: inactive

Results for CCOC(=O)C1CCN(C(=O)COc2ccc(S(=O)(=O)N3CCOCC3)cc2C)CC1 ?
PfGluPho inh: inactive; Neddylation inh: inactive; HKDC1 inh: inactive; PfM18AAP inh: inactive

How did COc1cccc(OC)c1C(=O)OCC(=O)NCCNC(=O)COC(=O)c1c(OC)cccc1OC do in these assays?
PfGluPho inh: inactive; Neddylation inh: inactive

How did O=C(COC(=O)c1ccccc1)Nc1cc(S(=O)(=O)N2CCCCCC2)ccc1Cl do in these assays?
PfGluPho inh: inactive; Neddylation inh: inactive; HKDC1 inh: inactive
